Reference: ChEMBL document CHEMBL1629527, “In vitro antifungal activities of bis(alkylpyridinium)alkane compounds against pathogenic yeasts and molds” (Antimicrob Agents Chemother, 2010)

Assays:
Candida albicans [1] = experiment: Antifungal activity against Candida albicans ATCC 10231 after 24 to 72 hrs by broth microdilution method; type: functional
Summary of the method: (§1)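 Broth microdilution MIC per CLSI M27-A3 (yeasts) or M38-A2 (molds). RPMI 1640 with L-glutamine, without bicarbonate, buffered to pH 7.0 with 0.165 M MOPS. Final test range for the compounds was 0.175–87.5 μM. Incubation at 35°C with visual reading at 24–72 h. MIC was the lowest concentration giving 100% inhibition versus the growth control (azoles 50% or 100%, by organism). Each isolate was run in duplicate in two independent experiments.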

Rhizopus arrhizus = experiment: Antifungal activity against Rhizopus oryzae 05-203111 after 24 to 72 hrs by broth microdilution method; type: functional
Summary of the method: (§2)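 Mold isolates subcultured on potato dextrose agar, then tested by CLSI M38-A2 broth microdilution in RPMI 1640 (L-glutamine, no bicarbonate) buffered to pH 7.0 with 0.165 M MOPS. Compounds were dissolved in water and tested at a final 0.175–87.5 μM. Plates were incubated at 35°C. MIC was read visually as the lowest concentration giving 100% inhibition versus the growth control. Each isolate was run in duplicate in two independent experiments.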

Cryptococcus neoformans [2] = experiment: Antifungal activity against Cryptococcus neoformans 05-202523 after 48 to 72 hrs; type: functional
Summary of the method: (§3)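 MFC: after the MIC read, 30-μl aliquots from each well without visible growth were plated onto Sabouraud dextrose agar and incubated at 35°C. Reading was at 48–72 h for yeasts and up to 7 days for molds. MFC was the lowest concentration with no colonies.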

Pichia kudriavzevii [3] = experiment: Antifungal activity against Candida krusei ATCC 6258 after 24 to 72 hrs by broth microdilution method; type: functional; summary of the method: as §1
Fusarium solani [4] = experiment: Antifungal activity against Fusarium solani 04-203102 after 48 to 72 hrs; type: functional
Summary of the method: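 After the broth microdilution MIC read, suspension from every well without visible growth was plated onto Sabouraud dextrose agar and incubated at 35°C, up to 7 days for molds. MFC was taken as the lowest drug concentration with no colonies.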

Candida tropicalis = experiment: Antifungal activity against Candida tropicalis 04-202361 after 24 to 72 hrs by broth microdilution method; type: functional; summary of the method: as §1
Aspergillus fumigatus [5] = experiment: Antifungal activity against Aspergillus fumigatus 05-203114 after 24 to 72 hrs by broth microdilution method; type: functional; summary of the method: as §1
Aspergillus flavus [6] = experiment: Antifungal activity against Aspergillus flavus 05-203758 after 24 to 72 hrs by broth microdilution method; type: functional; summary of the method: as §1
[7] = Antifungal activity against Exophiala jeanselmei 03-200268 after 24 to 72 hrs by broth microdilution method; type: functional; summary of the method: as §1
Lichtheimia corymbifera [8] = experiment: Antifungal activity against Absidia corymbifera 04-200170 after 24 to 72 hrs by broth microdilution method; type: functional; summary of the method: as §1
Aspergillus flavus [9] = experiment: Antifungal activity against Aspergillus flavus ATCC 204304 after 24 to 72 hrs by broth microdilution method; type: functional; summary of the method: as §1
Nakaseomyces glabratus = experiment: Antifungal activity against Candida glabrata 04-202345 after 24 to 72 hrs by broth microdilution method; type: functional; summary of the method: as §1
Lomentospora prolificans = experiment: Antifungal activity against Scedosporium prolificans 05-203060 after 24 to 72 hrs by broth microdilution method; type: functional; summary of the method: as §2
Cryptococcus neoformans [10] = experiment: Antifungal activity against Cryptococcus neoformans 05-202523 after 24 to 72 hrs by broth microdilution method; type: functional; summary of the method: as §1
Aspergillus flavus [11] = experiment: Antifungal activity against Aspergillus flavus ATCC 204304 after 48 to 72 hrs; type: functional; summary of the method: as §3
Candida parapsilosis [12] = experiment: Antifungal activity against Candida parapsilosis 04-202398 after 48 to 72 hrs; type: functional; settings: Lodderomyces parapsilosis
Summary of the method: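 CLSI M27-A3 broth microdilution for yeasts in RPMI 1640 with L-glutamine and no bicarbonate, buffered with 0.165 M MOPS to pH 7.0. Compounds were dissolved in water and tested at 0.175–87.5 μM final, 35°C. MIC was read visually at 24–72 h as 100% inhibition versus growth control. For MFC, 30 μl from clear wells went onto SDA at 35°C for 48–72 h, reading the lowest concentration without colonies. Duplicates, two independent runs.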

Cryptococcus neoformans [13] = experiment: Antifungal activity against Cryptococcus neoformans ATCC 90112 after 48 to 72 hrs; type: functional; summary of the method: as §3
[14] = test system: Cryptococcus gattii species complex; experiment: Antifungal activity against Cryptococcus gattii 05-200122 after 24 to 72 hrs by broth microdilution method; type: functional, Cryptococcus bacillisporus; summary of the method: as §1
Aspergillus fumigatus [15] = experiment: Antifungal activity against Aspergillus fumigatus ATCC 204305 after 24 to 72 hrs by broth microdilution method; type: functional; summary of the method: as §1
Aspergillus fumigatus [16] = experiment: Antifungal activity against Aspergillus fumigatus 05-203114 after 48 to 72 hrs; type: functional
Summary of the method: (§4)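 CLSI M38-A2 broth microdilution for molds in RPMI 1640 with L-glutamine and no bicarbonate, buffered with 0.165 M MOPS to pH 7.0. Compounds were dissolved in water and tested at 0.175–87.5 μM final, 35°C, up to 7 days. MIC was read visually as 100% inhibition versus growth control. For MFC, clear wells were plated on SDA and the lowest concentration with no colonies taken. Each isolate was run in duplicate, two independent experiments.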

Candida albicans [17] = experiment: Antifungal activity against Candida albicans ATCC 90028 after 24 to 72 hrs by broth microdilution method; type: functional; summary of the method: as §1
[18] = Antifungal activity against Paecilomyces lilacinus 05-200601 after 24 to 72 hrs by broth microdilution method; type: functional; settings: Purpureocillium lilacinum; summary of the method: as §2
[19] = test system: Cunninghamella bertholletiae; experiment: Antifungal activity against Cunninghamella bertholletiae 99-12187 after 24 to 72 hrs by broth microdilution method; type: functional; summary of the method: as §1
Aspergillus fumigatus [20] = experiment: Antifungal activity against Aspergillus fumigatus ATCC 204305 after 48 to 72 hrs; type: functional; summary of the method: as §4
Pichia kudriavzevii [21] = experiment: Antifungal activity against Candida krusei 04-202328 after 24 to 72 hrs by broth microdilution method; type: functional; summary of the method: as §1
[22] = test system: Cunninghamella bertholletiae; experiment: Antifungal activity against Cunninghamella bertholletiae 99-12187 after 48 to 72 hrs; type: functional; settings: in the assay text read “for up to 7 days” for “after 48 to 72 hrs”; summary of the method: as §3
Fusarium solani [23] = experiment: Antifungal activity against Fusarium solani 04-203102 after 24 to 72 hrs by broth microdilution method; type: functional; summary of the method: as §2
Cryptococcus neoformans [24] = experiment: Antifungal activity against Cryptococcus neoformans ATCC 90112 after 24 to 72 hrs by broth microdilution method; type: functional; summary of the method: as §1
Candida parapsilosis [25] = experiment: Antifungal activity against Candida parapsilosis 04-202398 after 24 to 72 hrs by broth microdilution method; type: functional; settings: Lodderomyces parapsilosis; summary of the method: as §1
Lichtheimia corymbifera [26] = experiment: Antifungal activity against Absidia corymbifera 04-200170 after 48 to 72 hrs; type: functional; summary of the method: as §4
Scedosporium apiospermum = experiment: Antifungal activity against Scedosporium apiospermum 05-203100 after 24 to 72 hrs by broth microdilution method; type: functional; summary of the method: as §2
Aspergillus terreus [27] = experiment: Antifungal activity against Aspergillus terreus 05-202844 after 24 to 72 hrs by broth microdilution method; type: functional; summary of the method: as §1
Exophiala spinifera = experiment: Antifungal activity against Exophiala spinifera 03-200803 after 24 to 72 hrs by broth microdilution method; type: functional; summary of the method: as §2
Candida parapsilosis [28] = experiment: Antifungal activity against Candida parapsilosis ATCC 22019 after 24 to 72 hrs by broth microdilution method; type: functional; settings: Lodderomyces parapsilosis; summary of the method: as §1
Aspergillus terreus [29] = experiment: Antifungal activity against Aspergillus terreus 05-202844 after 48 to 72 hrs; type: functional; summary of the method: as §3

SMILES: CCCCC(CCCC)c1cc[n+](CCCCCCCCCCCC[n+]2ccc(C(CCCC)CCCC)c(C)c2)cc1C.[Cl-].[Cl-]
- MIC (Candida albicans [1]): 1.86 µg/mL
- MIC (Rhizopus arrhizus): 3.7 µg/mL
- MFC (Cryptococcus neoformans [2]): 7.5 µg/mL
- MIC (Pichia kudriavzevii [3]): 3.7 µg/mL
- MFC (Fusarium solani [4]): 59.7 µg/mL
- MIC (Candida tropicalis): 1.86 µg/mL
- MIC (Aspergillus fumigatus [5]): 14.9 µg/mL
- MIC (Aspergillus flavus [6]): 59.7 µg/mL
- MIC [7]: 3.7 µg/mL
- MIC (Lichtheimia corymbifera [8]): 29.8 µg/mL
- MIC (Aspergillus flavus [9]): 14.9 µg/mL
- MIC (Nakaseomyces glabratus): 1.86 µg/mL
- MIC (Lomentospora prolificans): 3.7 µg/mL
- MIC (Cryptococcus neoformans [10]): 3.7 µg/mL
- MFC (Aspergillus flavus [11]): 59.7 µg/mL
- MFC (Candida parapsilosis [12]): 29.8 µg/mL
- MFC (Cryptococcus neoformans [13]): 3.7 µg/mL
- MIC [14]: 1.86 µg/mL
- MIC (Aspergillus fumigatus [15]): 14.9 µg/mL
- MFC (Aspergillus fumigatus [16]): 59.7 µg/mL
- MIC (Candida albicans [17]): 1.86 µg/mL
- MIC [18]: 59.7 µg/mL
- MIC [19]: 14.9 µg/mL
- MFC (Aspergillus fumigatus [20]): 29.8 µg/mL
- MIC (Pichia kudriavzevii [21]): 3.7 µg/mL
- MFC [22]: 29.8 µg/mL
- MIC (Fusarium solani [23]): 29.8 µg/mL
- MIC (Cryptococcus neoformans [24]): 1.86 µg/mL
- MIC (Candida parapsilosis [25]): 14.9 µg/mL
- MFC (Lichtheimia corymbifera [26]): 59.7 µg/mL
- MIC (Scedosporium apiospermum): 1.86 µg/mL
- MIC (Aspergillus terreus [27]): 3.7 µg/mL
- MIC (Exophiala spinifera): 1.86 µg/mL
- MIC (Candida parapsilosis [28]): 1.86 µg/mL
- MFC (Aspergillus terreus [29]): 14.9 µg/mL
